# From the RNAGym collection of RNA variant scans (doi:10.1126/science.aae0568)
# This sample holds only a part of the variants without activity.
# B1: tRNA (parent)
# chain: GUUCCGUUGGCGUAAUGGUAACGCGUCUCCCUCCUAAGGAGAAGACUGCGGGUUCGAGUCCCGUACGGAACG
# Variants of: B1
# Test: yeast fitness relative to wild type (ratio to wild type); higher = fitter; tRNA-Arg(CCU), competitive growth, 37 C, YPD
# Summary of the method: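 Start and end populations of a pooled competition were compared by 100-nucleotide paired-end sequencing of gene amplicons. The Saccharomyces cerevisiae strains carried tRNA-Arg(CCU) gene variants at the native genomic locus, synthesised with a 3% per-site mutation rate at 69 sites, and competed in YPD at 37°C for 24 hours in six parallel replicates. Darwinian fitness relative to wild type was based on the change in genotype frequencies. Genotypes required ≥ 100 starting reads, and estimates < 0.5 were set to 0.5.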
row,Variant,yeast fitness
1,GUUCCGUUGGCGUAAUGAUAACGCGUCUCUCUCCUAAGGACAAGACUGCAGGUUCGAGUCCCGUCCGGAACG,≤ 0.5
2,GUUCCGUUGGCGUAAUGAUAACGCGUCUCCCUCAUAAGGAGAAGAUUGCGGGUUCGAGUCCCGUACGGAACG,0.692
3,GUUCCGUUGGCGUAAUGAUAACGCGUCUCGCUCCUCAGGAGAACACUGCGGGUUCGAGUCCCGUACGGAACG,≤ 0.5
4,GUUCCGUUGGCGUAAUGAUAACGCGUCUCCAUCCUAAGGAGAAGACUGCGGGUUCCAGUCCCGUCCGGAACG,≤ 0.5
5,GUUCCGUUGGCGUAAUGAUAACGCCUCUCCCUCCUAAGGAGAAGACUGCGGGUUCGAGUCCCGUACGGAACG,0.746
6,GUUCCGUUGGCGUAAUGAUAACGCCUCUCCCUCCUAAGGAGAAGACUGCGGGUUCGAGUCCCGUACGGCACG,0.519
7,GUUCCGUUGGCGUAAUGAUAACGCGUCUCCCUUCUAAGGAGGAGACUGCGGGUUCGAGUCCCGUACGGAACG,0.54
8,GUUCCGUUGGCGUAAUGAUAACGCGUCUCCCUCCUAAGGAGAAGACUGGGGGUUCGAGUGCCGUACGGAACG,≤ 0.5
9,GUUCCGUUGGCGUAAUGAUAACGCGUCUCUCUCCUAAGGAGAAGACUGCGGGUUGGAGUCCCGUACGAAACG,≤ 0.5
10,GUUCCGUUGGCGUAAUGAUAACGCAUCUCCCUCCUAAGGAGAAGAUUGCGGGUUGGAGUCCCGUACGGCACG,≤ 0.5
11,GUUCCGUUGGCGUAAUGAUAACGCGUCUCCCUCUUAAGGAGAAGACUGCGGGUUCGAGUCCCGUACAGAACG,≤ 0.5
12,GUUCCGUUGGCGUAAUGAUAACGCGUCUCCCUCUUAAGGAGACGACUGCGGGGUCGAGUCCCGUACGCAACG,≤ 0.5
13,GUUCCGUUGGCGUAAUGAUAACGCGUCUCUCUCCUAAGGAGAAGACUGCGGGUUCGAGUCCCGUACGGAACG,0.709
14,GUUCCGUUGGCGUAAUGAUAACGCGUCUUCCUCCCAAGGAGAAGACUGCGGCUUCGAGUCCCGUACGGAACG,≤ 0.5
15,GUUCCGUUGGCGUAAUGAUAACGCGUCUCCCUCCUAAGGAGAAAACUGCGGGUUCGAGUCCUGUACGGAACG,≤ 0.5
16,GUUCCGUUGGCGUAAUGAUAACGCGUCUCGCUCCUAUGGAGAAGACUGCGGGUUGGAGUCCCGUACGGAACG,≤ 0.5
17,GUUCCGUUGGCGUAAUGAUAACGCGUCUCCCUCCUAAGGAGAAGAGUGCGGGUUCGAGUCCCGUUCGGAACG,0.697
18,GUUCCGUUGGCGUAAUGAUAACGCGUCUCCCUCCUAAGGACAAGACUGCGGGAUCGAGUCCCGUACGGAACG,0.557
19,GUUCCGUUGGCGUAAUGAUAACGCGUCUCCCUCCUAAGCAGAAGACUGCGGGUUCGAGUCCCGUACGGAACG,0.757

row,Variant,yeast fitness
1,GUUCCGUUGGCGUAAUGAUAACGCGUCUCCCUCCUAAGGAAAAGACUGCGGGUUCGAGUCCCGUAGGGAACG,≤ 0.5
2,GUUCCGUUGGCGUAAUGAUAACGCGUCUCCCUCUUAAGCAGAAGACUGCGGGUUCGAGUCCCGUACGGAACG,≤ 0.5
3,GUUCCGUUGGCGUAAUGAUAACGCGUCUCCUUCCUAAGGAGAAGACUGCGGGUUCGAAUCCCGUACGGAACG,0.643
4,GUUCCGUUGGCGUAAUGAUAACGCGUCUCCCUUCUAAGGAGAAGACUGCGGGAUAGAGUCCCGUACGGAACG,0.523
5,GUUCCGUUGGCGUAAUGAUAACGCGUCUCCCUUCUAAGGAGGAGACUGCGGGUUCGAGUGCGGUACGGAACG,≤ 0.5
6,GUUCCGUUGGCGUAAUGAUAACGCGUCUCCCUCCUAAGACGAAGACUGCGGGUUCGAGUCCCGUACGGAUCG,≤ 0.5
7,GUUCCGUUGGCGUAAUGAUAACGCAUCUCCCUCCUAAGGAGAAGACUGUGGGUUCGAGUCCUGUACGGAACG,≤ 0.5
8,GUUCCGUUGGCGUAAUGAUAACGCGUCUCCCUCGUAAGGAGAAGACUGCGGGUCCGAGUCCCGUACGGAACG,≤ 0.5
9,GUUCCGUUGGCGUAAUGAUAACGCGUCUCCCUCCUAAGGAGAAGAUUGCGGGUUCGAGCACCGUACGAAACG,≤ 0.5
10,GUUCCGUUGGCGUAAUGAUAACGCGUCUCCCUCCUAAGGAGAAGACUGCGGGUUCGAGUUCCGUGCGGAACG,≤ 0.5
11,GUUCCGUUGGCGUAAUGAUAACGCGUCUCCCUCUUAAGGAGACGACUGCGGGUUCGAGUCCCGUACGGAACG,≤ 0.5
12,GUUCCGUUGGCGUAAUGAUAACGCAUCUCCCUCCUAAAGAGAAGACUGCGGGUUCGGGUCCCGUACGGAACG,≤ 0.5
13,GUUCCGUUGGCGUAAUGAUAACGCGUCUCCCUCUUAAGGGGAAGACUGCGGGUUCGAGUCCCGUAGGGAACG,≤ 0.5
14,GUUCCGUUGGCGUAAUGAUAACGCGUCUCCCUCAUAAGGAGAAGACUGCGGGUUCGAGUACCGUACGGAACG,≤ 0.5
15,GUUCCGUUGGCGUAAUGAUAACGCGUCUCACUCGUAAGGAGAAGACUGCGGGUUCGAGUCCCGUACGGAACG,≤ 0.5
16,GUUCCGUUGGCGUAAUGAUAACACGUCUCCCUCCUAAGGAGAAGACUGCGGGUUCGACUCCCGUACGGACCG,≤ 0.5
17,GUUCCGUUGGCGUAAUGAUAACGCGUCUCCCUCCUAAGGAGAAGACUGCGGGUUUCAGUCCCGUACGGAGCG,≤ 0.5
18,GUUCCGUUGGCGUAAUGAUAACGCGUCUCUCUCCUAAGGACAAGACUGCAGGUUCGAGUCCCGUACCGAACG,0.666
